For assay [1], the target named is T1, Cathepsin K (Homo sapiens, UniProt P43235).
T1 sequence (P43235 whole entry): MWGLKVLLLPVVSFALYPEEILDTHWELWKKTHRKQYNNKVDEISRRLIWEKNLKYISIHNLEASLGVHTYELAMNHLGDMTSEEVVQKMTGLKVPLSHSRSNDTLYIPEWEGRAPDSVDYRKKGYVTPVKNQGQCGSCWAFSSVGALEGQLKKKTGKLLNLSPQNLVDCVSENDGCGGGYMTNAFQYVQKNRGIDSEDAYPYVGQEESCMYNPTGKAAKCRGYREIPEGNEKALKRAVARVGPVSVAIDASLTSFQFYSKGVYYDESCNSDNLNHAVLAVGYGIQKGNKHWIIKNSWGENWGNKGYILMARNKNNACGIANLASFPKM
Put plainly: Concentration required to inhibit 50% of cysteine protease cathepsin K of human. Summed up:
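Reactions were started by adding inhibitor plus substrate to enzyme. AMC fluorescence (ex 360/em 440) progress curves were followed over 2.3 h at varied inhibitor concentrations. IC50 was fitted as rate = Vmax/(1+[I]/IC50).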

The nature of assay [2]: Selectivity ratio between IC50 against Cathepsin S and IC50 against Cathepsin K. Summed up: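 Recombinant human cathepsin S was run with Cbz-Val-Val-Arg-AMC at 10 μM final (Km >100 μM); human cathepsin K used Cbz-Phe-Arg-AMC at 10 μM. Both were in pH 5.5 sodium acetate with 10 mM DTT, 120 mM NaCl and 10% DMSO at 30 °C, with AMC fluorescence progress curves over 2.3 h. The ratio was taken from the fitted IC50s.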

Assay [3] addresses T2, Cathepsin K (Rattus norvegicus, UniProt O35186).
T2 sequence (O35186 whole entry): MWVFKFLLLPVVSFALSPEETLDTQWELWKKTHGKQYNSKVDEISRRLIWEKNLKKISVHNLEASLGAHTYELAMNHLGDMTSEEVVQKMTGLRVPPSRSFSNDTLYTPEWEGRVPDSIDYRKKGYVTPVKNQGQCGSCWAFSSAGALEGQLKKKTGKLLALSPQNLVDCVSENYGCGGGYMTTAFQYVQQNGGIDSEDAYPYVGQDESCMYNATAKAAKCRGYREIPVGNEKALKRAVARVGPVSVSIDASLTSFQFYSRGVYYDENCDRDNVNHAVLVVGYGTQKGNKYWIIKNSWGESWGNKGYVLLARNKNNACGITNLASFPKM
The assay is described as follows: Inhibition of cysteine protease cathepsin K of rat.

As for `CCCC[C@H](NC(=O)OC(C(C)C)C(C)C)C(=O)C(=O)Nc1[nH]nc2cccc(F)c12`, the half-maximal inhibitory concentration (IC50) on Cathepsin K [1] came to 0.26 nM. Moreover, in assay [2], the Ratio is 2.3.
`CCCC[C@H](NC(=O)OC(C(C)C)C(C)C)C(=O)C(=O)Nc1ccnn1-c1ccccc1`: the half-inhibitory concentration (IC50) against Cathepsin K [3] was 790 nM; at Cathepsin K [1] it was 15 nM.
With `CCCC[C@H](NC(=O)OC(C(C)C)C(C)C)C(=O)C(=O)Nc1ccnn1C1CCCCC1`, the results for the concentration for half-maximal inhibition (IC50) on Cathepsin K [3] and against Cathepsin K [1] were 1200 nM and 22 nM, respectively.
Turning to `CCCC[C@H](NC(=O)OC(C(C)C)C(C)C)C(=O)C(=O)Nc1ccnn1C(C)C`, the IC50 is 1000 nM against Cathepsin K [3] and 17 nM against Cathepsin K [1].
Consider `CCCC[C@H](NC(=O)OC(C(C)C)C(C)C)C(=O)C(=O)Nc1[nH]ncc1C(=O)OCC`, for which the IC50 on Cathepsin K [1] was determined as 1.7 nM. The Ratio in assay [2] stood at 3.6.
Take `CCCC[C@H](NC(=O)OC(C(C)C)C(C)C)C(=O)C(=O)Nc1cc(-c2ccccc2)n[nH]1`: the half-inhibitory concentration (IC50) against Cathepsin K [3] worked out at 12 nM; against Cathepsin K [1] it was 0.65 nM.
At Cathepsin K [1], `CCCC[C@H](NC(=O)OC(C(C)C)C(C)C)C(=O)C(=O)Nc1ccc2ccccc2n1` displayed an IC50 of 250 nM.
The same measure, in the same setting: next, `CCCC[C@H](NC(=O)OC(C(C)C)C(C)C)C(=O)C(=O)Nc1cccnc1`: 95 nM; `CCCC[C@H](NC(=O)OC(C(C)C)C(C)C)C(=O)C(=O)Nc1cc(C)n[nH]1`: 0.71 nM.
For the molecule `CCCC[C@H](NC(=O)OC(C(C)C)C(C)C)C(=O)C(=O)Nc1cnccn1`, the midpoint of inhibition against Cathepsin K [1], the IC50, lay at 52 nM.
Still for that read-out and setting: next, `CCCC[C@H](NC(=O)OC(C(C)C)C(C)C)C(=O)C(=O)NCc1cccs1`: 9.2 nM; `CC(C)C(OC(=O)NCC(=O)C(=O)NCc1cccs1)C(C)C`: 12000 nM.
The molecule `CCCC[C@H](NC(=O)OC(C(C)C)C(C)C)C(=O)C(=O)Nc1[nH]ncc1Br` came in with an IC50 on Cathepsin K [1] of 0.24 nM. Also, in assay [2], the Ratio turned out to be 4.2.
Turning to `CCCC[C@H](NC(=O)OC(C(C)C)C(C)C)C(=O)C(=O)Nc1ccn(C)n1`, the concentration for half-maximal inhibition (IC50) came out at 11 nM against Cathepsin K [3] and 0.41 nM against Cathepsin K [1].
Regarding `CC(C)C[C@H](NC(=O)OC(C(C)C)C(C)C)C(=O)C(=O)NCc1cccs1`, the midpoint of inhibition against Cathepsin K [1], the IC50, lay at 24 nM.
The same measure, in the same setting: next, `CC(C)C(OC(=O)N[C@H](C(=O)C(=O)NCc1cccs1)C(C)C)C(C)C`: 47 nM; `CC(C)C(OC(=O)N[C@@H](CC1CCCCC1)C(=O)C(=O)NCc1cccs1)C(C)C`: 14 nM; `CCCC[C@H](NC(=O)OC(C(C)C)C(C)C)C(=O)C(=O)Nc1cc2ccccc2cn1`: 4.8 nM.
For the molecule `CCCC[C@H](NC(=O)OC(C(C)C)C(C)C)C(=O)C(=O)Nc1ccnn1CC`, the IC50 was 1500 nM against Cathepsin K [3] and 26 nM at Cathepsin K [1].
Regarding `CCCC[C@H](NC(=O)OC(C(C)C)C(C)C)C(=O)C(=O)Nc1ccon1`, on Cathepsin K [1], the IC50 is 5.1 nM.
In the case of `CCCC[C@H](NC(=O)OC(C(C)C)C(C)C)C(=O)C(=O)Nc1cc(C)[nH]n1`, the Ratio in assay [2] was 4.6.
`CCCC[C@H](NC(=O)OC(C(C)C)C(C)C)C(=O)C(=O)Nc1ccnn1C1CCCC1`: the half-maximal inhibitory concentration (IC50) against Cathepsin K [3] is 1100 nM; on Cathepsin K [1] it was 20 nM.
Taken in the same sequence, the figures for `CCCC[C@H](NC(=O)OC(C(C)C)C(C)C)C(=O)C(=O)Nc1ccnn1CCC(C)(C)C` were 1600 nM and 62 nM.
Molecule `CC(C)C(OC(=O)N[C@@H](Cc1ccccc1)C(=O)C(=O)NCc1cccs1)C(C)C` displayed an IC50 against Cathepsin K [1] of 27 nM.
`CCC(C)[C@H](NC(=O)OC(C(C)C)C(C)C)C(=O)C(=O)NCc1cccs1` (stereo not given in full): the half-inhibitory concentration (IC50) on Cathepsin K [1] amounted to 87 nM. This IC50 is about 3.2-fold higher than that of the molecule before.
The same measure, in the same setting: next, `CCCC[C@H](NC(=O)OC(C(C)C)C(C)C)C(=O)C(=O)N[C@H](C)c1ccccc1`: 2.54 nM.
With `CCCC[C@H](NC(=O)OC(C(C)C)C(C)C)C(=O)C(=O)Nc1[nH]ncc1C#N`, the midpoint of inhibition against Cathepsin K [1], the IC50, lay at 0.91 nM. The Ratio in assay [2] stood at 3.6.
`CC(C)C(OC(=O)N[C@@H](C)C(=O)C(=O)NCc1cccs1)C(C)C` displayed an IC50 on Cathepsin K [1] of 360 nM.

Source of the values: ChEMBL document CHEMBL1148287, “Design of potent, selective, and orally bioavailable inhibitors of cysteine protease cathepsin k” (J Med Chem, 2004).
